Measured values taken from paper PMC6409185 (Investigational new drugs, 2018).

Legend:
Format in all cases: biochemical
Settings in all cases: relaxation assay in the presence of 100 μM compound
[1] = target: T1, hTopo I (Homo sapiens, UniProt P11387); assay: Relaxation assay for eukaryotic Topo I
T1 sequence (P11387 1-765): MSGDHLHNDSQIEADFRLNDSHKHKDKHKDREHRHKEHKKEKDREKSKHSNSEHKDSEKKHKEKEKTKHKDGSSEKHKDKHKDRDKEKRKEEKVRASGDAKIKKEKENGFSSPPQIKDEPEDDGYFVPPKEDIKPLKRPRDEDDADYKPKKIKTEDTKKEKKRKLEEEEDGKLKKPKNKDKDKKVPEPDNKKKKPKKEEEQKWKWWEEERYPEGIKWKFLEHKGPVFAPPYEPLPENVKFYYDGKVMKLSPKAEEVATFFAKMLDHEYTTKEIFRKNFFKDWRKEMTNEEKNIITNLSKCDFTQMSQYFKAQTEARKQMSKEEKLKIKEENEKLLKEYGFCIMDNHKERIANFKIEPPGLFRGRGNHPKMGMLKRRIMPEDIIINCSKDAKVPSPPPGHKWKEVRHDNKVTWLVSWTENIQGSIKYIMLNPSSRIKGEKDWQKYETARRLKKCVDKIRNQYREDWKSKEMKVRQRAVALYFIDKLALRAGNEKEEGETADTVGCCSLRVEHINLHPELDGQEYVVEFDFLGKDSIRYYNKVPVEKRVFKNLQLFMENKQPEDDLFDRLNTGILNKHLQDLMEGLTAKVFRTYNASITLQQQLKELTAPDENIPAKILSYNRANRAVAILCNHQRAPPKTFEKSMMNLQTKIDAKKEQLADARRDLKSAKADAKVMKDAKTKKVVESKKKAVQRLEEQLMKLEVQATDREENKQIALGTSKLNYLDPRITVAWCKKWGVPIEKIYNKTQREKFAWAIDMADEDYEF
In short: (§1)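 Commercial calf or human Topo I, 1 unit (the amount that fully relaxes 0.3 μg supercoiled pBR322), with 0.3 μg supercoiled pBR322 and test compound in 50 mM Tris-HCl pH 7.5, 100 mM NaCl, 10 mM MgCl2, 1 mM DTT, 50 μg/ml BSA. Run 15 min at 37°C, stopped with 25 mM EDTA. Products run on 1.2% agarose in TAE (2 V/cm, 15 h), stained with ethidium bromide, imaged and quantified.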

[2] = system: Calf Topo I (cTopo I); assay: Relaxation assay for eukaryotic Topo I
In short: as §1

[3] = target: E. coli Topo I (Escherichia coli, UniProt P06612); assay: Relaxation assay with E. coli Topo I
E. coli Topo I, sequence (P06612 whole entry): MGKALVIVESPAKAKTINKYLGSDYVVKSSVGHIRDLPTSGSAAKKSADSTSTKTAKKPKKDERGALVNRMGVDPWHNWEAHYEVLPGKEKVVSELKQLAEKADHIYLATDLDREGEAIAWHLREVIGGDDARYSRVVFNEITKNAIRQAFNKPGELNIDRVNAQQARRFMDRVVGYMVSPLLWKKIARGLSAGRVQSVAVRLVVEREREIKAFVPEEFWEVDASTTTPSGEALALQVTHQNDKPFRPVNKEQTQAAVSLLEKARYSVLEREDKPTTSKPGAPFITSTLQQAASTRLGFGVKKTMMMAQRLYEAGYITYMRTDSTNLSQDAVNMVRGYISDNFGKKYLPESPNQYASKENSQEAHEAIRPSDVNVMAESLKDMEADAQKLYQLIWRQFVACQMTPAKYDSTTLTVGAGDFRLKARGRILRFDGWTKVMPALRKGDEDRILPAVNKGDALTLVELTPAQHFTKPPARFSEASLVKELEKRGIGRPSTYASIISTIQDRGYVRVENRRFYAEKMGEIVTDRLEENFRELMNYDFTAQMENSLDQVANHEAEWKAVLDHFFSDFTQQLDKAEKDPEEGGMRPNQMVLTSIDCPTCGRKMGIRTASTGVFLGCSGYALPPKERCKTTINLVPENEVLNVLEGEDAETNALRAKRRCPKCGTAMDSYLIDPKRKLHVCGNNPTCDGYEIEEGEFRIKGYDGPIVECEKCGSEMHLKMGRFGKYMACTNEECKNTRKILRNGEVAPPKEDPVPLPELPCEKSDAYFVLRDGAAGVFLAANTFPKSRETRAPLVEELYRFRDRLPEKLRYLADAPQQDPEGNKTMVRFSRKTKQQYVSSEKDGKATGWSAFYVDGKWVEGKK

COc1c(N2CC[C@@H](CN)C2)c(F)cc2c(=O)c(C(=O)O)cn(C3CC3)c12 [UING-5-249]
No^2: inhibition of hTopo I [1] | inhibition of cTopo I [2] | inhibition of E. coli Topo I [3]
